From PubChem BioAssay
KCNQ1 inh = inhibitors of human KCNQ1 potassium channel | AID 2642 | P51787 | CHO-K1 KCNQ1, FluxOR thallium flux fluorescence; stronger effect = higher value | B-score at 10 µM | 1.3% of 310,000 active;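 active means compounds whose thallium flux B-score, printed positive for inhibition, exceeds three library SD while starting fluorescence stays within three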;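 further: channel opened by potassium depolarization with thallium stimulus after 20 min compound exposure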
KCNK9 inh = inhibitors of human KCNK9 two-pore domain potassium channel. Q9NPC2. HEK293 KCNK9, FluxOR thallium flux fluorescence; stronger effect = lower value. B-score at 10 µM. 1.2% of 310,000 active;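 active means ratio B-score over 3 SD below the library mean, with starting fluorescence within 5 SD of its mean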;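 further: negative B-score means less thallium flux so channel inhibition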
Target sequence (Q9NPC2 whole entry, looked up, the tested form may be a part): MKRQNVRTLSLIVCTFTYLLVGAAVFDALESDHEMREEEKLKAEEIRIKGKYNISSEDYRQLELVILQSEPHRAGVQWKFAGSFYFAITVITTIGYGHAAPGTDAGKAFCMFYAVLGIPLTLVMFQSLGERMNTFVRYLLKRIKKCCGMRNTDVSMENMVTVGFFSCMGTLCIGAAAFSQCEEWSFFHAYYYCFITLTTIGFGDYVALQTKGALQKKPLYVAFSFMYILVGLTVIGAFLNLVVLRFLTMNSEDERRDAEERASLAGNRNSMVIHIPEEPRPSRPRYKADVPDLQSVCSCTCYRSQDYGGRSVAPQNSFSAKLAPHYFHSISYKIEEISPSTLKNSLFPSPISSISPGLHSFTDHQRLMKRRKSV
KCNK3 block = human KCNK3 channel inhibition, primary screen | AID 602410 | CHO-KCNK3 thallium flux, FluxOR fluorescence; stronger effect = lower value | 0.84% of 340,000 active | B-score at 10 µM;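 active means B-score under library mean minus 4 SD, starting fluorescence ratio at most library mean plus 5 SD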;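 further: more negative B-score means stronger inhibition of thallium flux through KCNK3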
hERG protect = compounds protecting human hERG from proarrhythmic drug block. Q12809. CHO-hERG, FluxOR thallium flux, dofetilide IC70 present. activation (rescue from dofetilide block), less the hit threshold, % at 10 µM. 0.51% of 310,000 active. AID 1511;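 active means activation above the mean of controls blocked by dofetilide plus 5 SD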;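 further: thallium influx through hERG after potassium depolarization seen as dye fluorescence rise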
KCNQ1 act = human KCNQ1 channel potentiation or activation; P51787; 0.35% of 310,000 active; CHO-K1 KCNQ1, thallium flux FluxOR fluorescence; stronger effect = higher value; B-score at 10 µM;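 active means fluorescence ratio B-score, a plate-corrected score, at least three library SD, with initial intensity B-score within 5 SD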
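Medium – assay buffer, equal DMSO in all wells · Material – CHO-K1 cell line with stable KCNQ1 potassium channel expression · Signal – kinetic FluxOR thallium fluorescence, 10-s 1-Hz baseline, 110-s post-stimulus read · Compound – single concentration per compound, DMSO matched to controls · Schedule – 37 °C overnight plating, 90-min dark dye load, 20-min compound pretreatment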
Of the large screens only hits and unclear results are named; the others gave an inactive call. Only some compounds are listed: those with a hit (about 3.1% of all), similar ones and a draw of the others.

c1ccc(-c2cc(N3CCOCC3)nc3ccccc23)cc1	KCNQ1 inh 6
CCOC(=O)c1nn(-c2ccc(Cl)cc2Cl)c(=N)c(C#N)c1C	KCNQ1 inh 6 (no result: KCNK3 block)
COc1ccc2oc(C(=O)Nc3nccs3)c(C)c2c1	KCNK9 inh -7.9
CC(=O)Nc1cccc(/C(C)=N/NC(=O)c2ccc(O)cc2)c1	none
CCOc1ccc(C(=O)NCC(C)NC(=O)c2ccc(OCC)cc2)cc1 (stereo not drawn)	KCNQ1 inh 14
O=C(Nc1ccc(C(=O)Oc2ccccc2)c(O)c1)c1ccco1	KCNK9 inh -7.2
C=C1CCN(c2ccc(C(=O)NCc3ccc(C)cc3)cc2[N+](=O)[O-])CC1	KCNQ1 act 14
CCCN(CC(=O)Nc1ccccc1C)C(=O)CCCc1c[nH]c2ccccc12	none (no result: KCNQ1 inh, KCNK9 inh, hERG protect, KCNQ1 act)
COc1ccc(C2N=C(c3ccccc3)C(C)(C)N2O)cc1 (stereo not drawn)	hERG protect 5.9
COc1ccc(NC(=O)c2nc[nH]c2C(=O)N2CCN(c3ccccc3)CC2)cc1	hERG protect 5.7
CCOC(=O)c1c(C)oc2cc(Br)c(OC)cc12	hERG protect 9.4
O=C(c1ccco1)N1CCN(S(=O)(=O)c2c(Cl)cccc2Cl)CC1	none
COc1cc2c(cc1OC)CN(C(=O)c1sccc1C)CC2	hERG protect 8.7
CCOc1ccc(/C=N/NC(=O)Cc2csc(Nc3cccc(C(F)(F)F)c3)n2)c(OCC)c1	none
Cc1nc2ccccc2c2oc(C(=O)NCC3COc4ccccc4O3)cc12 (stereo not drawn)	KCNK3 block -10.2
C=C(C)COc1ccc(-c2[nH]ncc2Oc2ccccc2OC)c(O)c1	none
COc1ccc(C(=O)O/N=C2\C(=O)N(C)c3ccccc32)cc1	none
Cc1ccc(C(CCN(Cc2ccccc2)C(=O)c2ccco2)c2ccco2)cc1 (stereo not drawn)	none
Cc1cc(C)c(O)c(NC(=S)NC(=O)Cc2ccccc2)c1	hERG protect 4.8
CC(C)C[C@@H](CO)N1CCN(CC(C)C)CCC1=O	hERG protect 5.7
O=C(CCC(=O)c1cccs1)OCc1nc2ccccc2s1	none
CC(Oc1ccc(Cl)cc1)C(=O)Nc1sccc1C(N)=O (stereo not drawn)	hERG protect 6.6
O=C(NC(=S)N1CCN(Cc2ccc3c(c2)OCO3)CC1)c1cccc(Br)c1	hERG protect 25, KCNQ1 act 29
CCN(C(=O)CSc1cc(C)c2ccccc2n1)c1c(N)n(Cc2ccccc2)c(=O)[nH]c1=O	none
Cc1cc(N/N=C/c2c(O)ccc3ccccc23)nc(-c2ccccc2O)n1	KCNQ1 inh 10
COc1cccc(-c2cc(C(=O)N3CC4(C)CC3CC(C)(C)C4)no2)c1 (stereo not drawn)	KCNK9 inh -6.8
COc1ccc(-c2csc(NC(=O)COc3ccc(N(C)S(=O)(=O)c4ccc(C)cc4)cc3)n2)cc1	KCNK9 inh -8
C=CCn1c(SCc2ccc(C(=O)O)cc2)nc2sc(C)c(C)c2c1=O	hERG protect 8.2, KCNQ1 act 16
COc1ccc(C2C(C(C)=O)=C(C)N=c3s/c(=C\c4ccco4)c(=O)n32)c(OC)c1 (stereo not drawn)	none
CCn1cc(CCCC(=O)NCc2ccccc2OC)c2ccccc21	none
CCC(=NCc1ccccc1)c1c(C(F)(F)F)[nH]n(-c2nc3ccccc3s2)c1=O	none
CC(=O)N1CCN(S(=O)(=O)c2ccc3c(c2)CCC(=O)N3)CC1	none (no result: KCNQ1 inh, KCNK9 inh, hERG protect, KCNQ1 act)
CC(Oc1ccc(F)cc1)C(=O)Nc1cc(S(=O)(=O)N2CCOCC2)ccc1N1CCCCC1 (stereo not drawn)	none
CC1CCC/C=C/C(=O)c2c(O)cc(O)cc2CC(=O)O1 (stereo not drawn)	KCNQ1 inh 7
Cc1ccc(C(=O)N/N=C(/CC(=O)c2cccs2)C(F)(F)F)cc1	hERG protect 16, KCNQ1 act 13
COc1ccc2c(c1)sc(=NC(=O)CS(=O)(=O)c1ccc(F)cc1)n2C	none
CCOC(=O)c1c(NC(=O)CSc2nnc(-c3ccccc3)o2)sc(C(C)=O)c1C	none
COc1ccc(-n2c(=S)[nH]c3ccccc32)cc1	none
